Test results as given in ChEMBL document CHEMBL1926535, “Novel pyridopyrazine and pyrimidothiazine derivatives as FtsZ inhibitors” (Bioorg Med Chem, 2011).
Values after ≈ are worked out from the molar mass of the structure shown.

Key:
[1] = biological target: T1, Cell division protein FtsZ (Mycobacterium tuberculosis, UniProt P9WN95); assay: Inhibition of Mycobacterium tuberculosis FtsZ polymerization expressed in Escherichia coli by light scattering assay
T1 sequence (P9WN95 whole entry): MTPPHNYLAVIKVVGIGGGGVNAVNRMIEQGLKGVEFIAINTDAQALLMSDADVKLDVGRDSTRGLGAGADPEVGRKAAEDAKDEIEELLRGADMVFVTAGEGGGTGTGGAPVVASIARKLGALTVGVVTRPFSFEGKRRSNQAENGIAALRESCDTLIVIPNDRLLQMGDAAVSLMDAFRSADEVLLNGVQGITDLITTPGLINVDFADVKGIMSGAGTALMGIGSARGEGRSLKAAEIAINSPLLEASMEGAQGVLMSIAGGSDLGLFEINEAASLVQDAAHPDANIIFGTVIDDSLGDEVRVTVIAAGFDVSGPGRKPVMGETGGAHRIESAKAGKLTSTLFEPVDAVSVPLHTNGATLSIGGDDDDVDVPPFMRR
Procedure, shortened: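 Mtb FtsZ polymerization assay with each compound run at least three times. IC50 is the concentration that inhibits polymerization by 50%, reported as mean ± standard deviation.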

[2] = tested on: Mycobacterium tuberculosis; assay: Antituberculosis activity against Mycobacterium tuberculosis H37Rv ATCC 27294 after 7 days using alamar blue assay; assay type: functional; details: 168 h
Procedure, shortened: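 Strain H37Rv growth measured over a 10-point dose-response curve. IC90, the concentration inhibiting bacterial growth by 90%, is extrapolated from the curve.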

[3] = tested on: Mycobacterium tuberculosis; assay: Antituberculosis activity against Mycobacterium tuberculosis H37Ra ATCC 25177 after 6 days using alamar blue dye by broth microdilution assay; assay type: functional; details: H37Ra ATCC 25177, 144 h
Procedure, shortened: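 Strain H37Ra in a colorimetric Alamar blue broth microdilution assay using duplicate two-fold serial dilutions of drug.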

[4] = tested on: Vero; assay: Cytotoxicity against african green monkey Vero cells after 72 hrs by celltiter-glo assay; assay type: cell-based; details: chlorocebus sabaeus
Procedure, shortened: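 Vero cells grown in culture with compound across a 10-point dose-response curve. CC50 is extrapolated as the concentration that inhibits cell growth by 50%. Each compound was assayed at least three times.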

[5] = Inhibition of purified bovine tubulin polymerization by light scattering assay; parameters: species or system Bos taurus
Procedure, shortened: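 Tubulin polymerization assay. IC50 is the concentration that inhibits polymerization by 50%. Each compound was analyzed at least three times, reported as mean ± standard deviation.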

[6] = tested on: Mycobacterium tuberculosis; assay: Antitubercular activity against Mycobacterium tuberculosis infected in interferon-gamma-gene-disrupted C57BL/6 mouse model assessed as reduction in bacterial load in lung at 10 mg/kg, po administered daily; assay type: functional
Procedure, shortened: (§1)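 Interferon-γ gene-disrupted C57BL/6 (GKO) mice infected with M. tuberculosis. Compound given at 10 mg/kg in 0.5% methyl cellulose by daily gavage for 9 days. Read-out is the reduction in bacterial load (Log10 CFU) in lungs or spleen versus untreated controls, with significance judged by P value (0.05 threshold).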

[7] = tested on: Mus musculus; assay: Toxicity in C57BL/6 mouse model assessed as adverse event at 100 mg/kg administered via gavage; assay type: organism-based; parameters: dose 100 mg/kg; details: in vivo, po
Procedure, shortened: (§2)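 Acute maximum tolerated dose study in C57BL/6 mice. Escalating oral gavage doses up to 300 mg/kg were given daily for 3 days, formulated in 0.5% methyl cellulose. Dosage was scaled back if mortality or adverse effects were observed.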

[8] = tested on: Mycobacterium tuberculosis; assay: Antitubercular activity against Mycobacterium tuberculosis infected in interferon-gamma-gene-disrupted C57BL/6 mouse model assessed as reduction in bacterial load in spleen at 10 mg/kg, po administered daily; assay type: functional; procedure, shortened: as §1
[9] = tested on: Mus musculus; assay: Toxicity in C57BL/6 mouse model assessed as lethality at 300 mg/kg administered via gavage; assay type: organism-based; parameters: dose 300 mg/kg; details: in vivo, po
Procedure, shortened: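 Acute maximum tolerated dose study in C57BL/6 mice. Escalating doses up to 300 mg/kg were given daily for 3 days by gavage in 0.5% methyl cellulose, and doses were scaled back if mortality or adverse effects appeared.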

[10] = tested on: Mus musculus; assay: Toxicity in C57BL/6 mouse model assessed as adverse event at 30 mg/kg administered via gavage; assay type: organism-based; parameters: dose 30 mg/kg; details: in vivo, po; procedure, shortened: as §2
[11] = biological target: T2, Cell division protein FtsZ (Mycobacterium tuberculosis) (UniProt P9WN95); assay: Inhibition of Mycobacterium tuberculosis FtsZ polymerization expressed in Escherichia coli at 100 uM by light scattering assay
T2 sequence (whole entry): T1 sequence (P9WN95 whole entry)

[12] = tested on: Mycobacterium tuberculosis; assay: Antitubercular activity against Mycobacterium tuberculosis infected in interferon-gamma-gene-disrupted C57BL/6 mouse model assessed as reduction in bacterial load in lung at 10 mg/kg, po administered daily measured after 9 days; assay type: functional; procedure, shortened: as §1
[13] = tested on: Mycobacterium tuberculosis; assay: Antitubercular activity against Mycobacterium tuberculosis infected in interferon-gamma-gene-disrupted C57BL/6 mouse model assessed as reduction in bacterial load in spleen at 10 mg/kg, po administered daily measured after 9 days; assay type: functional; procedure, shortened: as §1
[14] = species on record: Bos taurus; assay: Inhibition of purified bovine tubulin polymerization at 100 uM by light scattering assay

Row | SMILES | IC50 [1] [µM] | IC90 [2] [µM] | MIC [3] [µM] | CC50 [4] [µM] | IC50 [5] [µM] | log10cfu [6] | Activity [7] | log10cfu [8] | Activity [9] | Activity [10] | inhibition [11] [%] | log10cfu [12] | log10cfu [13] | inhibition [14] [%]
1 | CCOC(=O)Nc1cc(NC(C)CCCN(CC)CC)c2nc(-c3ccco3)c(-c3ccco3)nc2n1 (stereo not given) | 26.8 | 7 | 3.6 (≈ 1.82 µg/mL) | > 40 | > 100 |  |  |  |  |  |  |  |  | 
2 | CCOC(=O)Nc1cc(NC(C)CCCN(CC)CC)c2nc(-c3ccccc3)c(-c3ccccc3)nc2n1 (stereo not given) | 34.2 | < 0.19 | 0.47 (≈ 0.248 µg/mL) |  | > 100 | 0.86 | Toxic | 0.5 | Toxic | Toxic |  |  |  | 
3 | CCOC(=O)Nc1cc(NC(C)CCCN(CC)CC)c2nc(CC)c(CC)nc2n1 (stereo not given) | > 100 | > 50 | > 290 | > 40 | > 100 |  |  |  |  |  |  |  |  | 
4 | CCOC(=O)Nc1cc(NCCN(CC)CC)c2nc(-c3ccccc3)c(-c3ccccc3)nc2n1 |  | 0.38 | 1.7 (≈ 0.824 µg/mL) | 2.7 | > 100 |  |  |  |  |  | 59 |  |  | 
5 | CCOC(=O)Nc1cc(NCCCCN(CC)CC)c2nc(-c3cccs3)c(-c3cccs3)nc2n1 |  | > 100 | 0.23 (≈ 0.121 µg/mL) | > 40 | > 100 |  |  |  |  |  | 64 |  |  | 
6 | CCOC(=O)Nc1cc(NCCN(CC)CC)c2nc(-c3cccs3)c(-c3cccs3)nc2n1 | 21 | 0.92 | ≤ 7.9 | 6.3 | > 100 |  |  |  |  |  |  |  |  | 
7 | CCOC(=O)Nc1nc(NCCCCN(CC)CC)c2c(n1)SC(c1ccccc1)C(c1ccccc1)=N2 (stereo not given) | 46.2 | 18 | 52 (≈ 27.7 µg/mL) | > 40 | 69.7 |  |  |  |  |  |  |  |  | 
8 | CCOC(=O)Nc1cc(NC(C)CCCN(CC)CC)c2nc(-c3cccs3)c(-c3cccs3)nc2n1 (stereo not given) | 34.3 | < 0.19 | 0.43 (≈ 0.232 µg/mL) | > 40 | > 100 |  |  |  |  |  |  | 0.51 | 0.58 | 
9 | CCOC(=O)Nc1cc(NCCN(C)C)c2nc(-c3cccs3)c(-c3cccs3)nc2n1 | 27.3 | < 0.19 | 1.1 (≈ 0.515 µg/mL) | 1.6 | > 100 |  |  |  |  |  |  |  |  | 
10 | CCN(CC)CCCC(C)Nc1cc(N)nc2nc(-c3cccs3)c(-c3cccs3)nc12 (stereo not given) | 29.5 | 4.1 | 17 (≈ 7.93 µg/mL) | 5.9 | > 100 |  |  |  |  |  |  |  |  | 
11 | CCOC(=O)Nc1nc(NC(C)CCCN(CC)CC)c2c(n1)SC(c1ccccc1)C(c1ccccc1)=N2 (stereo not given) | 46 | 21.7 | 49 (≈ 26.8 µg/mL) | > 40 | > 100 |  |  |  |  |  |  |  |  | 
12 | CCOC(=O)Nc1cc(NCCN(CC)CC)c2nc(-c3ccco3)c(-c3ccco3)nc2n1 | 34.8 | > 100 | 8.7 (≈ 4.04 µg/mL) | 5.5 | > 100 |  |  |  |  |  |  |  |  | 
13 | CCOC(=O)Nc1cc(NCCN(C)C)c2nc(-c3ccco3)c(-c3ccco3)nc2n1 | 34.1 | 29 | ≤ 7 | 37 | > 100 |  |  |  |  |  |  |  |  | 
14 | CCN(CC)CCCC(C)Nc1cc(N)nc2nc(-c3ccco3)c(-c3ccco3)nc12 (stereo not given) | 18.6 | > 100 | 150 (≈ 65.2 µg/mL) | 14 | > 100 |  |  |  |  |  |  |  |  | 
15 | CCOC(=O)Nc1nc(NC(C)CCCN(CC)CC)c2nc(-c3ccccc3)c(-c3ccccc3)nc2n1 (stereo not given) | 38.1 | 1.9 | 3.8 (≈ 2.01 µg/mL) |  |  |  |  |  |  |  |  |  |  | 24
16 | CCOC(=O)Nc1cc(NC(C)CCCN(CC)CC)c2nc(-c3ccccn3)c(-c3ccccn3)nc2n1 (stereo not given) | 45.7 | > 100 | 54 (≈ 28.5 µg/mL) | > 40 | > 100 |  |  |  |  |  |  |  |  | 
17 | CCOC(=O)Nc1cc(NCCCCN(CC)CC)c2nc(-c3ccco3)c(-c3ccco3)nc2n1 | 16.4 | > 100 | 3.6 (≈ 1.77 µg/mL) | > 40 | 41 |  |  |  |  |  |  |  |  | 
18 | CCOC(=O)Nc1cc(NC(C)CCCN(CC)CC)c2nc(C)c(C)nc2n1 (stereo not given) | > 100 | > 100 | > 290 | > 40 | > 100 |  |  |  |  |  |  |  |  | 
19 | CCOC(=O)Nc1cc(NCCN(C)C)c2nc(-c3ccccc3)c(-c3ccccc3)nc2n1 | 54.6 | < 0.19 | ≤ 7.6 | 0.7 | > 100 |  |  |  |  |  |  |  |  | 
20 | CCOC(=O)Nc1cc(NCCCCN(CC)CC)c2nc(-c3ccccc3)c(-c3ccccc3)nc2n1 | 52 | < 0.19 | 0.24 (≈ 0.123 µg/mL) | 1.8 |  |  |  |  |  |  |  |  |  | 40
